ChEMBL document CHEMBL1671681, “Distribution of serotypes, genotypes, and resistance determinants among macrolide-resistant Streptococcus pneumoniae isolates” (2010)
Converted amounts (≈) assume the structure as drawn.

How the values were obtained:
Type in all cases: functional
[1] = test system: Streptococcus pneumoniae; test: Antimicrobial activity against erythromycin-resistant Streptococcus pneumoniae assessed as resistant isolates by broth microdilution method in presence of clavulanic acid
In short: (§1)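 Isolates were tested by broth microdilution in commercial microtiter trays. Medium was cation-adjusted Mueller-Hinton broth supplemented with 3 to 5% lysed horse blood. MICs were interpreted by CLSI criteria. For penicillin, the pre-2008 breakpoints were applied (susceptible ≤0.06 mg/liter).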

[2] = test system: Streptococcus pneumoniae; test: Antimicrobial activity against erythromycin-resistant Streptococcus pneumoniae assessed as susceptible isolates by broth microdilution method in presence of clavulanic acid; in short: as §1
[3] = test system: Streptococcus pneumoniae; test: Antimicrobial activity against erythromycin-resistant Streptococcus pneumoniae by broth microdilution method in presence of clavulanic acid
In short: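 Broth microdilution in commercial pre-made microtiter trays using cation-adjusted Mueller-Hinton broth with 3 to 5% lysed horse blood. Pneumococcal isolates were tested, and MICs were interpreted by CLSI criteria.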

[4] = test system: Streptococcus pneumoniae; test: Antimicrobial activity against erythromycin-resistant Streptococcus pneumoniae by broth microdilution method
In short: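 Isolates were tested by broth microdilution in commercial microtiter trays. Medium was cation-adjusted Mueller-Hinton broth supplemented with 3 to 5% lysed horse blood. MICs were interpreted by CLSI criteria.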

[5] = test system: Streptococcus pneumoniae; test: Antimicrobial activity against erythromycin-resistant Streptococcus pneumoniae assessed as resistant isolates by broth microdilution method; in short: as §1
[6] = test system: Streptococcus pneumoniae; test: Antimicrobial activity against erythromycin-resistant Streptococcus pneumoniae assessed as susceptible isolates by broth microdilution method; in short: as §1

Row | Compound | Activity [1] [%] | Activity [2] [%] | MIC [3] [µg/mL] | MIC50 [3] [µg/mL] | MIC90 [3] [µg/mL] | MIC [4] [µg/mL] | MIC50 [4] [µg/mL] | MIC90 [4] [µg/mL] | Activity [5] [%] | Activity [6] [%]
1 | CC1(C)S[C@@H]2[C@H](NC(=O)[C@H](N)c3ccc(O)cc3)C(=O)N2[C@H]1C(=O)O [AMOXICILLIN] | 28.4 | 66.7 | < 2 | < 2 | > 8 | – | – | – | – | –
2 | CC[C@H]1OC(=O)[C@H](C)[C@@H](O[C@H]2C[C@@](C)(OC)[C@@H](O)[C@H](C)O2)[C@H](C)[C@@H](O[C@@H]2O[C@H](C)C[C@H](N(C)C)[C@H]2O)[C@](C)(O)C[C@@H](C)CN(C)[C@H](C)[C@@H](O)[C@]1(C)O [AZITHROMYCIN] | – | – | – | – | – | > 2 | > 2 | > 2 | 100 | 0
3 | CO/N=C(\C(=O)N[C@@H]1C(=O)N2C(C(=O)O)=C(COC(C)=O)CS[C@H]12)c1csc(N)n1 [CEFOTAXIME] | – | – | – | – | – | – | 1 (≈ 2.2 µM) | 2 (≈ 4.39 µM) | 5.9 | 62.7
4 | O=C(N[C@H](CO)[C@H](O)c1ccc([N+](=O)[O-])cc1)C(Cl)Cl [CHLORAMPHENICOL] | – | – | – | – | – | – | 4 (≈ 12.4 µM) | 8 (≈ 24.8 µM) | 33.3 | 66.7
5 | CCC[C@@H]1C[C@@H](C(=O)N[C@@H]([C@H]2O[C@H](SC)[C@H](O)[C@@H](O)[C@H]2O)[C@H](C)Cl)N(C)C1 [CLINDAMYCIN] | – | – | – | – | – | – | > 2 | > 2 | 67.6 | 30.4
6 | CC[C@H]1OC(=O)[C@H](C)[C@@H](O[C@H]2C[C@@](C)(OC)[C@@H](O)[C@H](C)O2)[C@H](C)[C@@H](O[C@@H]2O[C@H](C)C[C@H](N(C)C)[C@H]2O)[C@](C)(O)C[C@@H](C)C(=O)[C@H](C)[C@@H](O)[C@]1(C)O [ERYTHROMYCIN] | – | – | – | – | – | > 2 | > 2 | > 2 | 100 | 0
7 | COc1c(N2CCNC(C)C2)c(F)cc2c(=O)c(C(=O)O)cn(C3CC3)c12 (stereo not drawn) [GATIFLOXACIN] | – | – | – | – | – | < 0.5 | < 0.5 | < 0.5 | 0 | 100
8 | C[C@H]1COc2c(N3CCN(C)CC3)c(F)cc3c(=O)c(C(=O)O)cn1c23.C[C@H]1COc2c(N3CCN(C)CC3)c(F)cc3c(=O)c(C(=O)O)cn1c23.O [LEVOFLOXACIN] | – | – | – | – | – | – | 1 | 1 | 0 | 100
9 | CC(=O)NC[C@H]1CN(c2ccc(N3CCOCC3)c(F)c2)C(=O)O1 [LINEZOLID] | – | – | – | – | – | – | 1 (≈ 2.96 µM) | 1 (≈ 2.96 µM) | 0 | 100
10 | C[C@@H](O)[C@H]1C(=O)N2C(C(=O)O)=C(S[C@@H]3CN[C@H](C(=O)N(C)C)C3)[C@H](C)[C@H]12 [MEROPENEM] | – | – | – | – | – | – | 0.5 (≈ 1.3 µM) | 1 (≈ 2.61 µM) | 34.3 | 33.3
11 | COc1c(N2C[C@@H]3CCCN[C@@H]3C2)c(F)cc2c(=O)c(C(=O)O)cn(C3CC3)c12 [MOXIFLOXACIN] | – | – | – | – | – | – | – | – | 0 | 100
12 | CC1(C)S[C@@H]2[C@H](NC(=O)Cc3ccccc3)C(=O)N2[C@H]1C(=O)O [PENICILLIN G] | – | – | – | – | – | – | 2 (≈ 5.98 µM) | 4 (≈ 12 µM) | 68.6 | 24.5
13 | CN(C)[C@@H]1C(O)=C(C(N)=O)C(=O)[C@@]2(O)C(O)=C3C(=O)c4c(O)cccc4[C@@](C)(O)[C@H]3C[C@@H]12 [TETRACYCLINE] | – | – | – | – | – | – | ≥ 8 | ≥ 8 | 74.5 | 24.5
14 | CN[C@H](CC(C)C)C(=O)N[C@H]1C(=O)N[C@@H](CC(N)=O)C(=O)N[C@H]2C(=O)N[C@H]3C(=O)N[C@H](C(=O)N[C@H](C(=O)O)c4cc(O)cc(O)c4-c4cc3ccc4O)[C@H](O)c3ccc(c(Cl)c3)Oc3cc2cc(c3O[C@@H]2O[C@H](CO)[C@@H](O)[C@H](O)[C@H]2O[C@H]2C[C@](C)(N)[C@H](O)[C@H](C)O2)Oc2ccc(cc2Cl)[C@H]1O [VANCOMYCIN] | – | – | – | – | – | – | < 0.5 | < 0.5 | 0 | 100
